Experiments:
Format in all cases: functional
[1] = system: Rattus norvegicus; assay: (§1) Dopaminergic activity causing prolactin inhibition in reserpinized rat after i.p. administration at dosage of 5.0 mg/kg; settings: ip, route intraperitoneal
[2] = system: Rattus norvegicus; assay: Percentage of lesioned rats exhibiting contralateral turning after ip dosage of 1.0 mg/kg; settings: route intraperitoneal
Method in brief: (§2)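 Rats with unilateral 6-hydroxydopamine nigrostriatal lesions dosed intraperitoneally; contralateral rotation scored as percentage of rats turning and average turns counted over first 15 min after turning began; 6-10 rats per group.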

[3] = system: Rattus norvegicus; assay: Average turns of rat / 1st 15 min at intraperitoneal dosage of 1.0 mg/kg
[4] = organism: Rattus norvegicus; assay: animal or person; settings: ip, route intraperitoneal
[5] = system: Rattus norvegicus; assay: (§3) Dopaminergic activity causing prolactin inhibition in reserpinized rat after i.p. administration at dosage of 0.005 mg/kg; settings: ip, route intraperitoneal
Method in brief: (§4)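 Serum prolactin measured in reserpinized male rats given drug intraperitoneally; control group serum level alongside treated level; percent inhibition derived from control versus treated means; mean ± standard error for 10 rats per group; significance level (p) reported versus control.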

[6] = system: Rattus norvegicus; assay: (§5) Tested for lowering of serum prolactin level in reserpinized rat after i.p. administration at dosage of 0.05 mg/kg; settings: route intraperitoneal; method in brief: as §4
[7] = system: Rattus norvegicus; assay: (§6) Percentage of lesioned rats exhibiting contralateral turning after intraperitoneal dosage of 0.1 mg/kg; method in brief: as §2
[8] = system: Rattus norvegicus; assay: Tested for lowering of serum prolactin level in reserpinized rat after i.p. administration at dosage of 0.005 mg/kg; settings: route intraperitoneal; method in brief: as §4
[9] = system: Rattus norvegicus; assay: (§7) Tested for average turns of rat / 1st 15 min at intraperitoneal dosage of 0.1 mg/kg; method in brief: as §2
[10] = system: Rattus norvegicus; assay: Percentage of lesioned rats exhibiting contralateral turning after intraperitoneal dosage of 1.0 mg/kg
Method in brief: (§8)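 Rats with unilateral 6-hydroxydopamine nigrostriatal lesions dosed i.p.; contralateral rotation scored as % of rats turning and average turns during first 15 min after turning began; 6-10 rats per group. Method of Ungerstedt and Arbuthnot.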

[11] = system: Rattus norvegicus; assay: (§9) Control Serum prolactin level in reserpinized rat after i.p. administration at dosage of 0.05 mg/kg; settings: route intraperitoneal
[12] = system: Rattus norvegicus; assay: Percentage of lesioned rats exhibiting contralateral turning after intraperitoneal dosage of 0.05 mg/kg; method in brief: as §2
[13] = system: Rattus norvegicus; assay: Tested for average turns of rat / 1st 15 min at intraperitoneal dosage of 0.05 mg/kg; method in brief: as §2
[14] = system: Rattus norvegicus; assay: Control Serum prolactin level in reserpinized rat after i.p. administration at dosage of 0.005 mg/kg; settings: route intraperitoneal; method in brief: as §4
[15] = system: Rattus norvegicus; assay: Control Serum prolactin level in reserpinized rat after i.p. administration at dosage of 0.0005 mg/kg; settings: route intraperitoneal; method in brief: as §4
[16] = system: Rattus norvegicus; assay: Percentage of lesioned rats exhibiting contralateral turning after ip dosage of 0.1 mg/kg; settings: route intraperitoneal; method in brief: as §2
[17] = system: Rattus norvegicus; assay: Percentage of lesioned rats exhibiting contralateral turning after ip dosage of 0.05 mg/kg; settings: route intraperitoneal; method in brief: as §2
[18] = system: Rattus norvegicus; assay: Dopaminergic activity causing prolactin inhibition in reserpinized rat after i.p. administration at dosage of 0.0005 mg/kg; settings: ip, route intraperitoneal; method in brief: as §4
[19] = system: Rattus norvegicus; assay: Tested for lowering of serum prolactin level in reserpinized rat after i.p. administration at dosage of 0.0005 mg/kg; settings: route intraperitoneal; method in brief: as §4
[20] = system: Rattus norvegicus; assay: as §3; settings: ip, route intraperitoneal; remark: listed apart in the source
Method in brief: (§10)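 Male rats pretreated with reserpine; drug given i.p. and serum prolactin measured (ng/mL) in controls and treated groups; % inhibition relative to control; mean ± SE for 10 rats per group; significance level p reported. Method of Clemens et al.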

[21] = system: Rattus norvegicus; assay: as §1; settings: ip, route intraperitoneal; method in brief: as §4; remark: listed apart in the source
[22] = system: Rattus norvegicus; assay: Control Serum prolactin level in reserpinized rat after i.p. administration at dosage of 5 mg/kg; settings: route intraperitoneal
Method in brief: (§11)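 Reserpinized male rats, intraperitoneal dosing; serum prolactin of vehicle control group reported in ng/mL as mean ± standard error, 10 rats per group, for comparison with treated group.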

[23] = system: Rattus norvegicus; assay: as §5; settings: route intraperitoneal; remark: listed apart in the source
[24] = system: Rattus norvegicus; assay: (§12) Control Serum prolactin level in reserpinized rat after i.p. administration at dosage of 0.5 mg/kg; settings: route intraperitoneal; method in brief: as §11
[25] = system: Rattus norvegicus; assay: Tested for lowering of serum prolactin level in reserpinized rat after i.p. administration at dosage of 0.5 mg/kg; settings: route intraperitoneal
[26] = system: Rattus norvegicus; assay: as §7; method in brief: as §8; remark: listed apart in the source
[27] = system: Rattus norvegicus; assay: Dopaminergic activity causing prolactin inhibition in reserpinized rat after i.p. administration at dosage of 0.5 mg/kg; settings: ip, route intraperitoneal
[28] = system: Rattus norvegicus; assay: Tested for average turns of rat / 1st 15 min at intraperitoneal dosage of 1.0 mg/kg; method in brief: as §2
[29] = system: Rattus norvegicus; assay: as §6; method in brief: as §8; remark: listed apart in the source
[30] = system: Rattus norvegicus; assay: as §12; settings: route intraperitoneal; remark: listed apart in the source
[31] = system: Rattus norvegicus; assay: (§13) Dopaminergic activity causing prolactin inhibition in reserpinized rat after i.p. administration at dosage of 0.05 mg/kg; settings: ip, route intraperitoneal; method in brief: as §4
[32] = system: Rattus norvegicus; assay: tested for average turns of rat / 1st 15 min at intraperitoneal dosage of 0.1 mg/kg; method in brief: as §2
[33] = system: Rattus norvegicus; assay: Percentage of lesioned rats exhibiting contralateral turning after ip dosage of 0.02 mg/kg; settings: route intraperitoneal; method in brief: as §2
[34] = system: Rattus norvegicus; assay: Tested for average turns of rat / 1st 15 min at intraperitoneal dosage of 0.02 mg/kg; method in brief: as §2
[35] = system: Rattus norvegicus; assay: as §13; settings: ip, route intraperitoneal; method in brief: as §10; remark: listed apart in the source
[36] = system: Rattus norvegicus; assay: as §9; settings: route intraperitoneal; method in brief: as §10; remark: listed apart in the source

Compound	inhibition in vivo at 5 mg/kg [1] [%]	Exhibiting turning [2] [%]	Average turns [3]	inhibition in vivo at 0.05 mg/kg [4] [%]	Average turns [9]	Exhibiting turning [10] [%]	Inhibition [11] [ng/mL]	inhibition in vivo at 0.5 mg/kg [27] [%]	other results
Cl.Cl.c1[nH]nc2c1CC1NCCC[C@@H]1C2 (stereo partly drawn)	20	0	0	–	–	–	–	–	–
CCCN1CCC[C@@H]2Cc3c[nH]cc3CC21.O=C(O)/C=C\C(=O)O (stereo partly drawn)	95	–	169	36	64	100	49.5	–	inhibition in vivo at 0.005 mg/kg [5]: 24%; Treatment [6]: 31.6 ng/mL; Exhibiting turning [7]: 50%; Inhibition [8]: 37.6 ng/mL; Exhibiting turning [12]: 33%; Average turns [13]: 49; Inhibition [14]: 49.5 ng/mL
CCCN1CC(CSC)C[C@@H]2Cc3n[nH]cc3CC21.Cl.Cl (stereo partly drawn)	–	100	81	89	65	–	–	–	Inhibition [15]: 44.9 ng/mL; Inhibition [8]: 19.3 ng/mL; Exhibiting turning [16]: 50%; Exhibiting turning [17]: 67%; inhibition in vivo at 0.0005 mg/kg [18]: 30%; Inhibition [19]: 31.5 ng/mL; inhibition in vivo at 0.005 mg/kg [20]: 57%; Average turns [13]: 80; Inhibition [14]: 44.9 ng/mL
O=C(O)/C=C\C(=O)O.c1[nH]cc2c1CC1NCCC[C@@H]1C2 (stereo partly drawn)	–	0	0	–	–	–	–	–	inhibition in vivo at 5 mg/kg [21]: 26%; Inhibition [22]: 43.4 ng/mL
CCCN(CCC)C1Cc2cccc3[nH]cc(c23)C1.O=C(O)C(=O)O (stereo not drawn)	95	–	–	0	–	60	46.1	59	Inhibition [23]: 46.2 ng/mL; Control level [24]: 46.1 ng/mL; Serum level [25]: 18.9 ng/mL; Average turns [26]: 73; Average turns [28]: 113; Exhibiting turning [29]: 40%
CCCN(CCC)C1CCc2c[nH]cc2C1.O=C(O)/C=C\C(=O)O (stereo not drawn)	93	–	52	20	–	40	59.8	40	Inhibition [23]: 47.6 ng/mL; Serum level [25]: 36.1 ng/mL; Average turns [26]: 0; Concentration [30]: 59.8 ng/mL; Exhibiting turning [29]: 0%
C=CCN1CCC[C@@H]2Cc3n[nH]cc3CC21.Cl.Cl (stereo partly drawn)	–	100	165	–	0	–	–	–	inhibition in vivo at 0.05 mg/kg [31]: 31%; Exhibiting turning [16]: 0%
CCCN1CC(CSC)C[C@@H]2c3cccc4[nH]cc(c34)CC21.COS(=O)(=O)O (stereo partly drawn)	–	100	93	95	–	–	–	–	Average turns [32]: 81; Inhibition [15]: 37.7 ng/mL; inhibition in vivo at 0.005 mg/kg [5]: 91%; Inhibition [8]: 3.5 ng/mL; Exhibiting turning [16]: 83%; Exhibiting turning [33]: 0%; Exhibiting turning [17]: 100%; inhibition in vivo at 0.0005 mg/kg [18]: 59%; Average turns [34]: 0; Inhibition [19]: 15.5 ng/mL; Average turns [13]: 60; Inhibition [14]: 37.7 ng/mL
Cl.Cl.NC1CCc2n[nH]cc2C1 (stereo not drawn)	14	–	0	–	–	0	–	–	–
CN(C)C1Cc2cccc3[nH]cc(c23)C1.O=C(O)C(=O)O (stereo not drawn)	91	–	–	45	0	75	36.4	–	Inhibition [23]: 19.9 ng/mL; Exhibiting turning [7]: 0%; Average turns [28]: 69
CCCN(CCC)C1CCc2c[nH]nc2C1 (stereo not drawn)	–	–	114	31	–	100	–	–	Average turns [26]: 0; Exhibiting turning [29]: 0%
CN1CCC[C@@H]2Cc3n[nH]cc3CC21.Cl.Cl (stereo partly drawn)	84	0	0	2	–	–	31.7	42	Inhibition [23]: 31.1 ng/mL; Serum level [25]: 18.5 ng/mL; Concentration [30]: 31.7 ng/mL
NC1CCc2c[nH]cc2C1 (stereo not drawn)	24	–	0	–	–	0	–	–	–
CN1CCC[C@@H]2Cc3c[nH]cc3CC21.O=C(O)/C=C\C(=O)O (stereo partly drawn)	90	–	19	–	–	33	–	18	Serum level [25]: 30.9 ng/mL; Concentration [30]: 37.7 ng/mL
CCN(CC)C1CCc2c[nH]cc2C1.O=C(O)/C=C\C(=O)O (stereo not drawn)	23	–	0	–	–	0	–	–	–
CCCN1CCC[C@@H]2Cc3n[nH]cc3CC21.Cl.Cl (stereo partly drawn)	91	100	85	61	67	–	–	76	Exhibiting turning [16]: 75%; Exhibiting turning [17]: 67%; Average turns [13]: 6
CCCN1CC(CO)C[C@@H]2Cc3c[nH]cc3CC21 (stereo partly drawn)	–	–	109	17	8	100	–	–	Exhibiting turning [7]: 67%
CCCN(CCC)C1CCc2n[nH]cc2C1.Cl.Cl (stereo not drawn)	94	60	90	–	0	–	–	66	Treatment [6]: 30.8 ng/mL; Serum level [25]: 10.6 ng/mL; inhibition in vivo at 0.05 mg/kg [35]: 1%; Exhibiting turning [16]: 0%; Concentration [30]: 31.2 ng/mL; Control [36]: 31.2 ng/mL
CN(C)C1CCc2n[nH]cc2C1.Cl.Cl (stereo not drawn)	69	–	0	32	–	0	59.8	–	Inhibition [23]: 41 ng/mL

Source: ChEMBL document CHEMBL1121430, “Bicyclic and tricyclic ergoline partial structures. Rigid 3-(2-aminoethyl)pyrroles and 3- and 4-(2-aminoethyl)pyrazoles as dopamine agonists” (1980)
